Screens deposited in PubChem BioAssay by several laboratories.
Hits are enriched below; roughly 3.9% of the tested compounds scored in any of these assays.
HIF act: HIF pathway transcriptional activation. activation, % at 7.5 µM (by protocol). U2OS HRE-luciferase reporter, luminescence; normalized: DMSO 0%, desferrioxamine 100%. actives 0.32% (n = 300,000);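 active = mean activation of at least 10% of the iron chelator positive control signal, with at least half of replicates also reaching 10%; inconclusive = mean and replicate majority disagree about reaching 10%; inactive = mean and most replicates under 10%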
ABCB6 inh MLPCN: human ABCB6 transporter inhibition; actives 0.19% (n = 360,000); fluorescence ratio to DMSO, % at 10 µM; K562-ABCB6 porphyrin accumulation, flow cytometry, 1 h; active compounds read low; Q9NP58;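 active = fluorescence ratio to DMSO below 75%, the collection mean minus 3 SD; inconclusive = too few cells collected in the well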;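 note: signal is porphyrin accumulated inside mitochondria; 100% equals median channel fluorescence of DMSO control wells; lower ratio means ABCB6 inhibition with less porphyrin fluorescence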
SR-BI DiI-HDL act: activators of SR-BI mediated HDL lipid uptake; CHO ldlA[mSR-BI] cells, DiI-HDL uptake fluorescence, 3 h; 100 = double the neutral-control signal; activation, % at 12.5 µM; actives 0.096% (n = 320,000); AID 504775;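 active = mean replicate activation of at least 60% and every replicate at or above 60%; inconclusive = mean or all-replicate condition met, but not both; inactive = mean below 60% and not all replicates reaching 60%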;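 note: 0% = median plate neutral-control signal and 100% = twice that signal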
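Test system: SR-BI-overexpressing, LDLR-lacking CHO cells; Also added: labelled HDL, 10 µg/mL; Measured by: bottom-read cell fluorescence after medium removal, ex 550/em 595 nm; Timing: 3 h uptake period with compound, 37 °C; Buffer or medium: F12, 0.5% BSA, 25 mM HEPES; Doses: single compound concentration, delivered by pin transfer.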
SR-BI HDL uptake: blocks mouse SR-BI lipid uptake from DiI-HDL; inhibition, % at 12.5 µM; ldlA[mSR-BI] CHO cells, DiI-HDL uptake fluorescence, 3 h; AID 488896; actives 0.96% (n = 320,000);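 active = mean replicate inhibition of at least 70% and a set share of replicates each scoring 70 or more; inconclusive = meets just one of the two criteria; inactive = fails both criteria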;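 note: 0% = median of neutral control wells and 100% = median of positive control wells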
GAA850 FXN act: increases GAA850 frataxin promoter reporter activity; HEK293 lucGAA850 FXN promoter luciferase reporter, 24 h; percent of 10 µM SAHA response; activation, % at 6 µM; actives 0.56% (n = 360,000); AID 540364;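 active = activation above the average of all compounds screened plus 3 SD, cutoff fixed separately per campaign, cut at about 7.5% in these data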;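 note: 0% = DMSO wells and 100% = 10 µM SAHA wells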
AHR act: human AHR activation. P35869. AHR-responsive luciferase reporter cells, luminescence. activation, % at 5 µM. actives 2.5% (n = 320,000); in the data active = activation above about 47%;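 note: 0% = vehicle wells and 100% = reference agonist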
Target sequence (P35869 whole entry, looked up): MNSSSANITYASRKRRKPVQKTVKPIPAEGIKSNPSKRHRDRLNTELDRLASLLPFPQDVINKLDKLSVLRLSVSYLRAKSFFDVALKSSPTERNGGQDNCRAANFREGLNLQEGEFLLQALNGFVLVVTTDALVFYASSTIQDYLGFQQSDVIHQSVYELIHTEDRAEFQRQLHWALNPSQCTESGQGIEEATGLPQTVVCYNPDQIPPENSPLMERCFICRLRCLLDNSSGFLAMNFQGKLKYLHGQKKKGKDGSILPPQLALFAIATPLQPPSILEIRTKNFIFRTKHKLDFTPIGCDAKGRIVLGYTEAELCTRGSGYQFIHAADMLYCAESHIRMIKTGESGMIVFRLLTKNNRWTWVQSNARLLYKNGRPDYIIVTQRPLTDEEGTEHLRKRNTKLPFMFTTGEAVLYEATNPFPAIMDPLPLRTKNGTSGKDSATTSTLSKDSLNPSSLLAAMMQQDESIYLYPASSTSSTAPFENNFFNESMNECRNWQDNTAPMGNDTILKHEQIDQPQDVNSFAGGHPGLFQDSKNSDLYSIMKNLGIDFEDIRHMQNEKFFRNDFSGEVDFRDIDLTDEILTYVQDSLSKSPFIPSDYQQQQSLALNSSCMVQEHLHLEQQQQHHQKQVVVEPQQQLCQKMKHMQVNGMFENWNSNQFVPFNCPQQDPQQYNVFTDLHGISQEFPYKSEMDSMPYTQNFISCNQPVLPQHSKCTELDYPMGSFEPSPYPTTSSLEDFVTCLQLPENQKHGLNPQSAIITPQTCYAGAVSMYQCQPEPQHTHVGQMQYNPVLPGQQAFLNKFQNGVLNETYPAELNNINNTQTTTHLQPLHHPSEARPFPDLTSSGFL
DiI quench: quenches DiI-HDL fluorescence, an SR-BI assay artifact; actives 20% (n = 470); AC50, µM (titrated, usually from 35 µM), without a hit: top-dose activity change, negative = quenching; cell-free DiI-HDL fluorescence quenching, 30 min; shares compounds with SR-BI HDL uptake;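 active = quenching, a falling signal, with AC50 below a set limit tied to the top valid dose, actives reach about 32 µM in these data; inconclusive = no clear call, values can overlap the other calls; inactive = rising signal, and the rest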
The depositor's hits bear a star; ? = inconclusive; / = no result shown.

SMILES | HIF act | ABCB6 inh MLPCN | SR-BI DiI-HDL act | SR-BI HDL uptake | GAA850 FXN act | AHR act | DiI quench
CN(C)c1ccc(/C=C2\Oc3ccc(C#Cc4cccc(N)c4)cc3C2=O)cc1 | / | 478 | -70 | ? | 2 | 11 | -14%
Cc1ccccc1CN1CCN(C(=O)c2ccc(S(=O)(=O)NCc3ccco3)cc2)CC1 | / | 96 | -64 | 64 | 2 | -3 | -2%
Cc1ccc(/C=C/C(=O)Nc2sc3c(c2C#N)CCCC3)o1 | 0 | 103 | -75 | 75* | 0 | 2 | -5%
O=C(NC(=S)Nc1ccc(O)cc1)c1ccccc1Cl | 3 | 100 | 6 | -6 | 6 | 23 | /
C=CCN(CC=C)C(=O)C(=O)c1cc(C)n(-c2ccc([N+](=O)[O-])cc2)c1C | / | 98 | -6 | 6 | -2 | -3 | /
COc1ccc(CCn2c(C)cc(C(=O)CSc3nc(N)cc(=O)[nH]3)c2C)cc1 | 0 | 96 | -81 | 81* | 0 | -3 | 1%
Cc1cc2nc(C3CCCCC3)c(CC(C)(C)C)n2c(C)c1Br | / | 97 | / | / | / | / | /
O=C(N[C@@H]1C/C=C\C[C@H](CC(=O)N(CCO)Cc2ccccc2)C(=O)NC[C@@H](c2ccccc2)OC1=O)OCC1c2ccccc2-c2ccccc21 | / | 94 | -85 | 85* | -4 | 1 | 1%
O=C(Nc1cccc(S(=O)(=O)N2CCCC2)c1)c1cc(-c2ccccn2)nc2ccccc12 | 0 | 89 | -79 | ? | -1 | 3 | /
O=C(CSc1nc2ccccc2o1)N1N=C(c2cccs2)CC1c1ccc(F)cc1 (centres undefined) | 0 | 93 | 14 | -14 | 2 | 14 | /
CC(C)CN(C(=O)COC(=O)C12CC3CC(CC(O)(C3)C1)C2)C1CCS(=O)(=O)C1 (centres undefined) | 1 | 95 | -9 | 9 | 2 | 0 | -6%
O=C(Nc1ccccc1)NC1CC2CCC(C1)N2Cc1nnnn1Cc1ccc2c(c1)OCO2 (centres undefined) | -1 | 103 | -71 | ? | 0 | 3 | 1%
CCN(C(=O)COC(=O)CN1C(=O)c2ccccc2C1=O)c1ccccc1 | / | 85 | / | -1 | 0 | 0 | /
CC(C(=O)O)c1n[nH]c(=O)c2ccccc12 (centres undefined) | 0 | 99 | 19 | -19 | -1 | 0 | /
Cc1cc(C)c(OCCNCc2ccccc2)c(C)c1 | 0 | 100 | 2 | -2 | 1 | 3 | /
CC(=O)c1c(C)[nH]c(C(=O)Nc2ccc(C)c(S(=O)(=O)Nc3ccc(C)cc3C)c2)c1C | 1 | 92 | -83 | 83* | 0 | 26 | 11%
COC(=O)c1c(C)[nH]c(C(=O)C(C)OC(=O)C2CC(=O)N(c3ccc(C)cc3)C2)c1C (centres undefined) | / | 89 | -77 | 77* | 0 | 4 | -2%
CCc1cc(=O)oc2c3c(cc(OCC(=O)NCc4ccco4)c12)OC(C)(C)CC3 | 0 | 101 | -76 | ? | 0 | 6 | 0%
COC(=O)c1cc(S(=O)(=O)NCc2cccc(OC)c2)cn1C | 0 | 104 | 11 | -11 | 2 | -1 | /
Cc1cc(C)c(OCCCn2ccnc2)c(C)c1 | -17 | 98 | 11 | -11 | 1 | / | /
COc1ccc(OC)c(CCNC(=O)c2ccc3c(c2)N(Cc2ccc(F)cc2)CCS3)c1 | 1 | 101 | -82 | 82* | -1 | 11 | -12%
O=C(NCCc1ccc(Cl)cc1)C1CCN(c2cnccn2)CC1 | 1 | 104 | -1 | 1 | 0 | 2 | /
Fc1ccccc1/C=N/Nc1ncnc2ccccc12 | 3 | 96 | -40 | 40 | 3 | 31 | /
Cc1ccc2c(C)c(C(=O)N3CCN(Cc4ccc5c(c4)OCO5)CC3)oc2c1C | 2 | 98 | -14 | 14 | 5 | 4 | /
c1ccc(CNc2nc(NCC3CC3)nc3cc(-c4ccccc4)sc23)cc1 | / | 94 | / | / | -2 | / | /
COc1cccc(/C=N/Nc2ncc(C)c(=O)[nH]2)c1OC | 0 | 98 | 8 | -8 | 2 | 7 | /
